Results reported in ChEMBL document CHEMBL5352442, “Structure-based design, synthesis and evaluation of a novel family of PEX5-PEX14 interaction inhibitors against Trypanosoma” (Eur J Med Chem, 2022).

Columns and labels:
[1] = Inhibition of biotinylated PEX5 (unknown origin)/N-terminal His-tagged Trypanosoma brucei PEX14 (19 to 84 residues) expressed in Escherichia coli BL21 by AlphaScreen assay
Method in brief: (§1)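 Streptavidin donor and Ni-chelate acceptor beads each 5 μg/mL. Inhibitor serial dilutions at constant 5% DMSO.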

[2] = Inhibition of biotinylated PEX5 (unknown origin)/N-terminal His-tagged Trypanosoma cruzi PEX14 (19 to 84 residues) expressed in Escherichia coli BL21 by AlphaScreen assay; method in brief: as §1
[3] = Binding affinity to Ni-NTA-ATTO647-labeled N-terminal His-tagged Trypanosoma brucei PEX14 (19 to 84 residues) expressed in Escherichia coli BL21 assessed as dissociation constant by MST assay
Method in brief: (§2)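 PEX14 N-terminal domain (aa 19–84, N-His), purified by Ni-NTA and then SEC in PBS, labeled with Ni-NTA-ATTO647 at protein:label 2:1 for 1 h at room temperature in the dark. Buffer: 50 mM Tris-HCl pH 7.4, 150 mM NaCl, 10 mM MgCl2, 0.0125% Tween 20. Labeled protein 200 nM with inhibitor serial dilution, 5% DMSO. Triplicates; Kd from MST fit; mean of n = 3.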

[4] = Binding affinity to Ni-NTA-ATTO647-labeled N-terminal His-tagged Trypanosoma cruzi PEX14 (19 to 84 residues) expressed in Escherichia coli BL21 assessed as dissociation constant by MST assay; method in brief: as §2
[5] = tested on: Trypanosoma brucei brucei; test: Trypanocidal activity against bloodstream form of Trypanosoma brucei brucei incubated for 66 hrs by resazurin dye based assay; format: functional, organism-based
Method in brief: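 T. b. brucei Lister 427 bloodstream form in HMI-11 with 10% FBS, 37 °C, 5% CO2. Ten-point 1:1 serial dilutions in quadruplicate; final 2×10^3 parasites/mL. After 66 h, resazurin was added and plates incubated to 72 h. Fluorescence ex 530/em 585 nm, medium background subtracted, survival normalized to no-compound well. IC50 from sigmoidal nonlinear regression.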

Structure (SMILES)	EC50 [1]	EC50 [2]	Kd [3]	Kd [4]	IC50 [5]
CCN1C(=O)c2ccccc2Oc2cc(NC(=O)Cc3ccc(F)cc3)ccc21	875 µM	4590 µM	131 µM	124 µM	8.12 µM
CCN1C(=O)c2ccccc2Oc2cc(NC(=O)Cc3ccc(Cl)cc3)ccc21	54 µM	2370 µM	385 µM	2800 µM	5.39 µM
CCN1C(=O)c2ccccc2Oc2cc(NS(=O)(=O)c3ccccc3)ccc21	935 µM	778 µM	20 µM	12 µM	7.1 µM
CCN1C(=O)c2ccccc2Sc2cc(NC(=O)Cc3ccc(F)cc3)ccc21	230 µM	637 µM	951 µM	56 µM	5.4 µM
CCN1C(=O)c2ccccc2Oc2cc(NC(=O)Cc3cccc(Cl)c3)ccc21	500 µM	2930 µM	44 µM	64 µM	7.38 µM
CCN1C(=O)c2ccccc2Oc2cc(NC(=O)Cc3cscn3)ccc21			61000 µM	1700 µM	57.5 µM
CCN1C(=O)c2ccccc2Oc2cc(NC(=O)Oc3ccccc3)ccc21	250 µM	3590 µM	232 µM	100000 µM	52.8 µM
CCN1C(=O)c2ccccc2Oc2cc(NC(=O)Cn3nnc4ccccc43)ccc21	351 µM	13000 µM	14 µM	3 µM	7.9 µM
CCN1C(=O)c2ccccc2Oc2cc(NS(=O)(=O)Cc3ccccc3)ccc21	3630 µM	6830 µM	158 µM	252 µM	19.4 µM
CCN1C(=O)c2ccccc2Oc2cc(NC(=O)Cc3cccc4ccccc34)ccc21	69 µM	4520 µM	147 µM	42 µM	6.35 µM
CC(C)N1C(=O)c2cccnc2[S+]([O-])c2cc(NC(=O)Cc3ccc(F)cc3)ccc21 (stereo unspecified)	1730 µM				
CCN1C(=O)c2ccccc2Oc2cc(NC(=O)Cc3cccnc3)ccc21	843 µM	1230 µM	1460 µM	3450 µM	29.4 µM
CCN1C(=O)c2ccccc2Oc2cc(NC(=O)Cc3ccsc3)ccc21	825 µM	2360 µM	29 µM	9 µM	8.3 µM
CCN1C(=O)c2ccccc2Oc2cc(NC(=O)[C@@H](N)c3ccccc3)ccc21	253 µM	421 µM	625 µM	10200 µM	13.4 µM
CS(=O)(=O)N1C(=O)c2ccccc2Oc2cc(NC(=O)Cc3ccc(F)cc3)ccc21	422 µM	10300 µM	2 µM	3000 µM	19.3 µM
CCN1C(=O)c2ccccc2Oc2cc(NC(=O)Cc3c[nH]c4ccccc34)ccc21	109 µM	677 µM	13 µM	9 µM	13.7 µM
COC(=O)N1C(=O)c2ccccc2Oc2cc(NC(=O)Cc3ccc(F)cc3)ccc21	480 µM		369 µM	258 µM	7.7 µM
CCN1C(=O)c2ccccc2Oc2cc(NC(=O)[C@@H](NC(=O)OC(C)(C)C)c3ccccc3)ccc21	318 µM	1610 µM	380 µM	2 µM	58.5 µM
CC(C)N1C(=O)c2cccnc2Sc2cc(NC(=O)Cc3ccc(F)cc3)ccc21	1050 µM	2290 µM	24 µM	5 µM	0.86 µM
O=C(Cc1ccc(F)cc1)Nc1ccc2c(c1)Oc1ccccc1C(=O)N2	11000 µM	551 µM			20.7 µM
COC(=O)CN1C(=O)c2ccccc2Oc2cc(NC(=O)Cc3ccc(F)cc3)ccc21	7230 µM	4590 µM			11.6 µM
CCN1C(=O)c2ccccc2Oc2cc(NC(=O)Cc3ccccc3)ccc21	1090 µM	788 µM			13.3 µM
CCN1C(=O)c2ccccc2Oc2cc(NC(=O)Cc3cnccn3)ccc21	741 µM	1930 µM	840 µM		47.6 µM
